{"source": "paper PMC6369589", "about": "(Cell, 2019)", "key": {"Ae. aegypti NPYLR5": {"system": "Ae. aegypti NPYLR5", "assay": "GCaMP6s calcium cell-based assay, HEK293T cells expressing NPYLR5 and Gqα15", "design": "species or system Aedes aegypti", "conditions": "dose-inhibition of TM30335 activation", "how_it_was_run": "(§1)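 HEK293T cells transiently co-transfected (Lipofectamine 2000) with 1 μg each of GCaMP6s, mouse Gqα15 and receptor plasmids. Cells were plated overnight in DMEM/FBS at 37°C, 5% CO2, then imaged in HBSS + 20 mM HEPES. Test agonist plus inhibitor added after 30 s baseline; GFP fluorescence read every 1 s for 5 min, normalized to baseline. Log(inhibitor)-response nonlinear fit; mean ± SD, 3 trials × 4 replicates.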"}, "Ae. aegypti NPYLR7": {"biological_target": "Ae. aegypti NPYLR7 (Aedes aegypti, UniProt U5N1H5)", "assay": "GCaMP6s calcium cell-based assay, HEK293T cells expressing NPYLR7 and Gqα15", "how_it_was_run": "as §1"}, "[1]": {"system": "Ae. aegypti female mosquitoes", "assay": "Miniport olfactometer host-seeking after Glytube drug-feeding", "assay_type": "in vivo, Aedes aegypti", "conditions": "fed in protein-rich artificial blood-meal, assayed 2 days after feeding"}}}
{"smiles": "N=C(N)NCCC[C@H](NC(=O)CC1(CC(=O)N2CCN(C3c4ccccc4NC(=O)c4ccccc43)CC2)CCCC1)C(=O)NCCn1c(=O)n(-c2ccccc2)n(-c2ccccc2)c1=O", "note": "(stereo partly drawn) [BIIE0246]", "values": [{"measurement": "effect on NPYLR5 responses to TM30335", "setting": "Ae. aegypti NPYLR5", "result": "no effect"}, {"measurement": "IC50", "setting": "Ae. aegypti NPYLR7", "result": 5.1, "unit": "µM"}, {"measurement": "release from host-seeking suppression in miniport olfactometer", "setting": "[1]", "result": "dose-dependent release from suppression"}]}
